Results as given in paper PMC9321909 (British Journal of Haematology, 2022).
“Also recorded” adds a separate entry of the source.

Assays:
[1] = assay type: in vivo, human (Chinese patients)
[2] = Safety: treatment-emergent adverse events, NCI CTCAE v4.03; assay type: in vivo, human (Chinese patients)
Summary of the method: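 Patients took oral test compound at 320 mg QD or 160 mg BID until progression or unacceptable toxicity. AEs were graded per NCI CTCAE v4.03, and treatment-emergent AEs were summarized. AEs of special interest included haemorrhage, atrial fibrillation/flutter, hypertension, second primary malignancies, tumour lysis syndrome, infections and cytopenias. Percentages use patients receiving ≥1 dose as the denominator.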

C=CC(=O)N1CCC([C@@H]2CCNc3c(C(N)=O)c(-c4ccc(Oc5ccccc5)cc4)nn32)CC1 [zanubrutinib]
half-life ([1]; human, plasma, oral): 2.3 to 3.4 h | time of C max post dose ([1]; oral 160 mg and 320 mg doses): ~ 2 h | Anaemia, TEAE any grade ([2]; 160 mg BID (n = 34)): 12 (35.3) n (%) | Anaemia, grade ≥ 3 TEAE ([2]; 160 mg BID (n = 34)): 4 (11.8) n (%) | Atrial fibrillation/flutter, any grade TEAE of special interest ([2]; 160 mg BID (n = 34)): 0 (0.0) n (%) | Cough, TEAE any grade ([2]; 160 mg BID (n = 34)): 5 (14.7) n (%) | Cytopenias: Anaemia, any grade TEAE of special interest ([2]; 160 mg BID (n = 34)): 14 (41.2) n (%) | Cytopenias: Neutropenia, any grade TEAE of special interest ([2]; 160 mg BID (n = 34)): 18 (52.9) n (%) | Cytopenias: Thrombocytopenia, any grade TEAE of special interest ([2]; 160 mg BID (n = 34)): 9 (26.5) n (%) | Haemorrhage, any grade TEAE of special interest ([2]; 160 mg BID (n = 34)): 11 (32.4) n (%) | Hematuria, TEAE any grade ([2]; 160 mg BID (n = 34)): 6 (17.6) n (%) | Hypertension, any grade TEAE of special interest ([2]; 160 mg BID (n = 34)): 0 (0.0) n (%) | Hyperuricemia, TEAE any grade ([2]; 160 mg BID (n = 34)): 6 (17.6) n (%) | Infections, any grade TEAE of special interest ([2]; 160 mg BID (n = 34)): 19 (55.9) n (%) | Major haemorrhage, any grade TEAE of special interest ([2]; 160 mg BID (n = 34)): 1 (2.9) n (%) | Neutropenia, grade ≥ 3 TEAE ([2]; 160 mg BID (n = 34)): 4 (11.8) n (%) | Neutrophil count decreased, TEAE any grade ([2]; 160 mg BID (n = 34)): 17 (50.0) n (%) | Neutrophil count decreased, grade ≥ 3 TEAE ([2]; 160 mg BID (n = 34)): 6 (17.6) n (%) | Patients with ≥1 TEAE of special interest, any grade ([2]; 160 mg BID (n = 34)): 30 (88.2) n (%) | Patients with ≥1 any‐grade TEAE ([2]; 160 mg BID (n = 34)): 33 (97.1) n (%) | Patients with ≥1 grade 3 or higher TEAE ([2]; 160 mg BID (n = 34)): 18 (52.9) n (%) | Platelet count decreased, TEAE any grade ([2]; 160 mg BID (n = 34)): 8 (23.5) n (%) | Platelet count decreased, grade ≥ 3 TEAE ([2]; 160 mg BID (n = 34)): 1 (2.9) n (%) | Pneumonia, TEAE any grade ([2]; 160 mg BID (n = 34)): 6 (17.6) n (%) | Pneumonia, grade ≥ 3 TEAE ([2]; 160 mg BID (n = 34)): 3 (8.8) n (%) | Rash, TEAE any grade ([2]; 160 mg BID (n = 34)): 8 (23.5) n (%) | Second primary malignancies, any grade TEAE of special interest ([2]; 160 mg BID (n = 34)): 0 (0.0) n (%) | Thrombocytopenia, grade ≥ 3 TEAE ([2]; 160 mg BID (n = 34)): 1 (2.9) n (%) | Tumour lysis syndrome, any grade TEAE of special interest ([2]; 160 mg BID (n = 34)): 0 (0.0) n (%) | Upper respiratory tract infection, TEAE any grade ([2]; 160 mg BID (n = 34)): 10 (29.4) n (%) | Upper respiratory tract infection, grade ≥ 3 TEAE ([2]; 160 mg BID (n = 34)): 2 (5.9) n (%) | Weight increased, TEAE any grade ([2]; 160 mg BID (n = 34)): 5 (14.7) n (%) | White blood cell count decreased, TEAE any grade ([2]; 160 mg BID (n = 34)): 11 (32.4) n (%) | White blood cell count decreased, grade ≥ 3 TEAE ([2]; 160 mg BID (n = 34)): 1 (2.9) n (%) | White blood cell count increased, grade ≥ 3 TEAE ([2]; 160 mg BID (n = 34)): 2 (5.9) n (%) | Anaemia, TEAE any grade ([2]; 320 mg QD (n = 10)): 4 (40.0) n (%) | Anaemia, grade ≥ 3 TEAE ([2]; 320 mg QD (n = 10)): 1 (10.0) n (%) | Atrial fibrillation/flutter, any grade TEAE of special interest ([2]; 320 mg QD (n = 10)): 0 (0.0) n (%) | Cough, TEAE any grade ([2]; 320 mg QD (n = 10)): 3 (30.0) n (%) | Cytopenias: Anaemia, any grade TEAE of special interest ([2]; 320 mg QD (n = 10)): 4 (40.0) n (%) | Cytopenias: Neutropenia, any grade TEAE of special interest ([2]; 320 mg QD (n = 10)): 7 (70.0) n (%) | Cytopenias: Thrombocytopenia, any grade TEAE of special interest ([2]; 320 mg QD (n = 10)): 3 (30.0) n (%) | Haemorrhage, any grade TEAE of special interest ([2]; 320 mg QD (n = 10)): 4 (40.0) n (%) | Hematuria, TEAE any grade ([2]; 320 mg QD (n = 10)): 3 (30.0) n (%) | Hypertension, any grade TEAE of special interest ([2]; 320 mg QD (n = 10)): 1 (10.0) n (%) | Hyperuricemia, TEAE any grade ([2]; 320 mg QD (n = 10)): 3 (30.0) n (%) | Infections, any grade TEAE of special interest ([2]; 320 mg QD (n = 10)): 7 (70.0) n (%) | Major haemorrhage, any grade TEAE of special interest ([2]; 320 mg QD (n = 10)): 0 (0.0) n (%) | Neutropenia, grade ≥ 3 TEAE ([2]; 320 mg QD (n = 10)): 0 (0.0) n (%) | Neutrophil count decreased, TEAE any grade ([2]; 320 mg QD (n = 10)): 7 (70.0) n (%) | Neutrophil count decreased, grade ≥ 3 TEAE ([2]; 320 mg QD (n = 10)): 5 (50.0) n (%) | Patients with ≥1 TEAE of special interest, any grade ([2]; 320 mg QD (n = 10)): 10 (100.0) n (%) | Patients with ≥1 any‐grade TEAE ([2]; 320 mg QD (n = 10)): 10 (100.0) n (%) | Patients with ≥1 grade 3 or higher TEAE ([2]; 320 mg QD (n = 10)): 6 (60.0) n (%) | Platelet count decreased, TEAE any grade ([2]; 320 mg QD (n = 10)): 2 (20.0) n (%) | Platelet count decreased, grade ≥ 3 TEAE ([2]; 320 mg QD (n = 10)): 1 (10.0) n (%) | Pneumonia, TEAE any grade ([2]; 320 mg QD (n = 10)): 3 (30.0) n (%) | Pneumonia, grade ≥ 3 TEAE ([2]; 320 mg QD (n = 10)): 0 (0.0) n (%) | Rash, TEAE any grade ([2]; 320 mg QD (n = 10)): 2 (20.0) n (%) | Second primary malignancies, any grade TEAE of special interest ([2]; 320 mg QD (n = 10)): 0 (0.0) n (%) | Thrombocytopenia, grade ≥ 3 TEAE ([2]; 320 mg QD (n = 10)): 1 (10.0) n (%) | Tumour lysis syndrome, any grade TEAE of special interest ([2]; 320 mg QD (n = 10)): 0 (0.0) n (%) | Upper respiratory tract infection, TEAE any grade ([2]; 320 mg QD (n = 10)): 5 (50.0) n (%) | Upper respiratory tract infection, grade ≥ 3 TEAE ([2]; 320 mg QD (n = 10)): 2 (20.0) n (%) | Weight increased, TEAE any grade ([2]; 320 mg QD (n = 10)): 3 (30.0) n (%) | White blood cell count decreased, TEAE any grade ([2]; 320 mg QD (n = 10)): 3 (30.0) n (%) | White blood cell count decreased, grade ≥ 3 TEAE ([2]; 320 mg QD (n = 10)): 1 (10.0) n (%) | White blood cell count increased, grade ≥ 3 TEAE ([2]; 320 mg QD (n = 10)): 1 (10.0) n (%) | Anaemia, TEAE any grade ([2]; Total (N = 44)): 16 (36.4) n (%) | Anaemia, grade ≥ 3 TEAE ([2]; Total (N = 44)): 5 (11.4) n (%) | Atrial fibrillation/flutter, any grade TEAE of special interest ([2]; Total (N = 44)): 0 (0.0) n (%) | Cough, TEAE any grade ([2]; Total (N = 44)): 8 (18.2) n (%) | Cytopenias: Anaemia, any grade TEAE of special interest ([2]; Total (N = 44)): 18 (40.9) n (%) | Cytopenias: Neutropenia, any grade TEAE of special interest ([2]; Total (N = 44)): 25 (56.8) n (%) | Cytopenias: Thrombocytopenia, any grade TEAE of special interest ([2]; Total (N = 44)): 12 (27.3) n (%) | Haemorrhage, any grade TEAE of special interest ([2]; Total (N = 44)): 15 (34.1) n (%) | Hematuria, TEAE any grade ([2]; Total (N = 44)): 9 (20.5) n (%) | Hypertension, any grade TEAE of special interest ([2]; Total (N = 44)): 1 (2.3) n (%) | Hyperuricemia, TEAE any grade ([2]; Total (N = 44)): 9 (20.5) n (%) | Infections, any grade TEAE of special interest ([2]; Total (N = 44)): 26 (59.1) n (%) | Major haemorrhage, any grade TEAE of special interest ([2]; Total (N = 44)): 1 (2.3) n (%) | Neutropenia, grade ≥ 3 TEAE ([2]; Total (N = 44)): 4 (9.1) n (%) | Neutrophil count decreased, TEAE any grade ([2]; Total (N = 44)): 24 (54.5) n (%) | Neutrophil count decreased, grade ≥ 3 TEAE ([2]; Total (N = 44)): 11 (25.0) n (%) | Patients with ≥1 TEAE of special interest, any grade ([2]; Total (N = 44)): 40 (90.9) n (%) | Patients with ≥1 any‐grade TEAE ([2]; Total (N = 44)): 43 (97.7) n (%) | Patients with ≥1 grade 3 or higher TEAE ([2]; Total (N = 44)): 24 (54.5) n (%) | Platelet count decreased, TEAE any grade ([2]; Total (N = 44)): 10 (22.7) n (%) | Platelet count decreased, grade ≥ 3 TEAE ([2]; Total (N = 44)): 2 (4.5) n (%) | Pneumonia, TEAE any grade ([2]; Total (N = 44)): 9 (20.5) n (%) | Pneumonia, grade ≥ 3 TEAE ([2]; Total (N = 44)): 3 (6.8) n (%) | Rash, TEAE any grade ([2]; Total (N = 44)): 10 (22.7) n (%) | Second primary malignancies, any grade TEAE of special interest ([2]; Total (N = 44)): 0 (0.0) n (%) | Thrombocytopenia, grade ≥ 3 TEAE ([2]; Total (N = 44)): 2 (4.5) n (%) | Tumour lysis syndrome, any grade TEAE of special interest ([2]; Total (N = 44)): 0 (0.0) n (%) | Upper respiratory tract infection, TEAE any grade ([2]; Total (N = 44)): 15 (34.1) n (%) | Upper respiratory tract infection, grade ≥ 3 TEAE ([2]; Total (N = 44)): 4 (9.1) n (%) | Weight increased, TEAE any grade ([2]; Total (N = 44)): 8 (18.2) n (%) | White blood cell count decreased, TEAE any grade ([2]; Total (N = 44)): 14 (31.8) n (%) | White blood cell count decreased, grade ≥ 3 TEAE ([2]; Total (N = 44)): 2 (4.5) n (%) | White blood cell count increased, grade ≥ 3 TEAE ([2]; Total (N = 44)): 3 (6.8) n (%) | AEs leading to dose reduction ([2]; all 44 patients): no AEs leading to dose reduction | neutrophil count decreased, most common adverse event (any grade) ([2]; all 44 patients): 54.5% | neutrophil count decreased, most common grade 3 or higher AE ([2]; all 44 patients): 25.0% | patients with AEs leading to dose interruption ([2]; all 44 patients): 18.2% | patients with AEs leading to treatment discontinuation ([2]; all 44 patients): 4.5% | reports of second primary malignancies, tumour lysis syndrome, atrial fibrillation/flutter ([2]; all 44 patients): no reports | grade of haemorrhagic events ([2]; all events except one non‐serious grade 3 purpura): grade 1–2; also recorded: grade 1 or 2 | dose‐limiting toxicity (DLT) events ([2]; part I, 160 mg BID and 320 mg QD): No DLT events
